Experimental findings from ChEMBL document CHEMBL4513216, “Probing the Open Global Health Chemical Diversity Library for Multistage-Active Starting Points for Next-Generation Antimalarials” (ACS Infect Dis, 2020) are described below.

A short description of this data set: Toxicity liver stage against HepG2, at 10uM. Also noted: test concentration 10 uM, cell line HepG2-A16-CD81EGFP. It is filed as cell-based. The note with it: human, HepG2-A16-CD81EGFP cells; read-out: INHIBITION
In outline:
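Uninfected HepG2-A16-CD81EGFP cells, 3 × 10^3 per well, 1536-well, plated on prespotted compound at 10 μM final, parasite-free screening media added to match infected plates; puromycin 10 μM positive, DMSO 0.5% negative; run in parallel with 48 h PbLuc assay at 37 °C, 5% CO2; viability by CellTiter-Glo luminescence, normalized to controls.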
For the molecule `Cn1cc(NC(=O)CNC(=O)N2CCN(c3cccc(Cl)c3)CC2)cn1`, the cytotoxicity at 10 µM was determined as 2.93%.
In the case of `CO[C@@H](C(=O)NC1CCOCC1)c1ccccc1` it was -2.43%.
With `COc1ccc(CC(=O)NC2CCN(CC(F)F)CC2)cc1OC`, the cytotoxicity at 10 µM is -8.48%.
In the case of `Cc1noc(C)c1C(=O)NCCc1cccs1` it was 12%; in that of `Cc1cc(N(C)CCC(O)c2ccccc2)n2nccc2n1` (centres undefined), -2.84%.
As for `CC(=O)Nc1ccc(S(=O)(=O)Nc2c(F)cccc2F)cc1`, the figure is 12.6%; as for `Cc1nc(CC2CCN(C(=O)C(c3ccccc3C)N(C)C)CC2)no1` (centres undefined), 4.66%.
As for `COCCN1C(=O)CC[C@@H]2[C@H]1CCN2Cc1cccc(C#N)c1`, the figure is -33.1%; as for `COCCCN(CCOC)C(=O)Nc1ccccc1Br`, 5.86%.
Take `CCS(=O)(=O)N1Cc2nnn(C)c2C(COCCN(C)C)C1` (centres undefined): the cytotoxicity at 10 µM worked out at 1.55%.
As for `Cc1cccnc1CN1CCN(C(=O)[C@@]23CNC[C@@H]2CN(C)C3)CC1`, the figure is 2.3%.
As for `CC(C)N(C)C(=O)c1ccc(CNc2cncc(Cl)n2)cc1`, the figure is 2.87%; as for `CCCS(=O)(=O)N1CCC(NC(=O)c2cc3ccccc3s2)CC1`, 4.69%.
Take `CCN(Cc1nc(COC)no1)Cc1cccnc1NC(=O)C(C)(C)C`: the cytotoxicity at 10 µM was -47.9%.
In the case of `Cc1nc(N2CCC(C(O)c3nccn3C)CC2)c2cccnc2n1` (centres undefined) it was 1.46%.
In the case of `CCc1cnc(NCCS(=O)(=O)CC(C)C)nc1` it was -13%; in that of `COc1c(C2CCCN2c2ncnc3c2cnn3C)c(C)nn1C` (centres undefined), 1.95%; in that of `O=C(N1CCCC1)N1C[C@@H]2CCNC[C@@H]21`, 0.375%.
Regarding `CN(CCOCC(F)(F)F)CC1CCN(CCO)CC1`, the cytotoxicity at 10 µM was found to be 5.68%.
In the case of `CCC(C)N(Cc1ccncc1)Cc1ccccc1Cn1cccn1` (centres undefined) it was -44.4%.
For the molecule `CC(C)CCN1C[C@@H]2C[C@H](C(=O)Nc3cccnc3)[C@H](C1)O2`, the cytotoxicity at 10 µM is -82.5%.
As for `Cc1cc(N(Cc2ccccc2F)C2CC2)n2nc(C(F)(F)F)nc2n1`, the figure is 0.43%; as for `COc1ccc(C(C)NS(=O)(=O)c2ccc3c(c2)CCC(=O)N3)cc1F` (centres undefined), -49.7%; as for `OC[C@H]1CCCN1c1nccc(-c2c[nH]nc2C2CCCCC2)n1`, -2.5%.
In the case of `CN(C)c1nccnc1C1CCCN(c2cnccn2)C1` (centres undefined) it was -4.92%.
In the case of `Cc1cc(NCC2CCCCC2)n2ncnc2n1` it was -2.1%; in that of `NC1CCc2c(ccc(=O)n2CC2CC2)C1` (centres undefined), -4.37%; in that of `Cc1nc(CN2CCC3(CCN(Cc4cnn(C)c4)CC3)C2=O)cs1`, 2.34%.
`CC(C)(C)n1ncc2c1NC(=O)CC2c1cccs1` (centres undefined): the cytotoxicity at 10 µM was found to be 3.48%.
As for `CCOC(=O)CN(CC(F)(F)F)C(=O)c1nc(C)n2ccccc12`, the cytotoxicity at 10 µM is -20.9%.
`CC(C)c1nc(C2CCCN(c3nccc(N4CCCC4)n3)C2)no1` (centres undefined): the cytotoxicity at 10 µM was 27.6%.
In the case of `CC(C)c1cc(C(=O)N2CCN(CC3CC3)[C@@H]3CS(=O)(=O)C[C@@H]32)on1` it was 3.05%; in that of `Clc1ccc2cccnc2c1CN1CCn2c(nnc2C2CC2)C1`, -2.19%; in that of `Cc1nc(CNC(=O)[C@@H]2CCCN2C(=O)OC(C)(C)C)cs1`, -0.602%.
In the case of `O=C(NCc1ccc(Cl)s1)c1ccc(N2CCOC2=O)cc1` it was 21.1%.
As for `O=C1CC2(CCCNC2)C(=O)N1Cc1cccc(F)c1` (centres undefined), the figure is 3.56%; as for `CS(=O)(=O)Nc1ccc(-n2c(CCCO)nc3ccccc32)cn1`, -3.14%.
With `Cc1cnc(C(=O)N2CC[C@@H]3CN(c4ncccn4)CCO[C@@H]3C2)cn1`, the cytotoxicity at 10 µM was -75.2%.
Regarding `Cc1nnc(CN(Cc2ccc(Cl)c(Cl)c2)C2CC2)o1`, the cytotoxicity at 10 µM stood at 4.85%.
